Measured values of several laboratories.
Protocols differ between the studies behind these lines.
APLNR: Apelin receptor (APLNR, Homo sapiens, UniProt P35414)
Si: Sucrase-isomaltase, intestinal (Si, Rattus norvegicus, UniProt P23739)
ADRA2C: Alpha-2C adrenergic receptor (ADRA2C, Homo sapiens, UniProt P18825)
ESR1: Estrogen receptor (ESR1, Homo sapiens, UniProt P03372)
PLK4: Serine/threonine-protein kinase PLK4 (PLK4, Homo sapiens, UniProt O00444)

| SMILES | target | effect on | mode | method | pH | measurement | result |
| --- | --- | --- | --- | --- | --- | --- | --- |
| CC[C@H](C)[C@H](NC(=O)[C@H](CCSC)NC(=O)[C@H](CCC(N)=O)NC(=O)[C@H](CCCNC(=N)N)NC(=O)[C@H](Cc1ccccc1)NC(=O)CN)C(=O)N[C@@H](C)C(=O)N[C@@H](CCCNC(=N)N)C(=O)N[C@@H](C)C(=O)N[C@@H](CCCCN)C(=O)N[C@@H](Cc1ccc(O)cc1)C(=O)N[C@@H](CCC(N)=O)C(=O)NCC(=O)N[C@@H](CC(C)C)C(=O)N[C@@H](CC(C)C)C(=O)N[C@@H](Cc1ccc(O)cc1)C(=O)O | APLNR | calcium signal | agonist | fluorescence |  | EC50 | 0.614 µM |
| CCCCCc1cc(O)c2c(c1)OC(C)(CCC=C(C)C)C=C2 (stereo not shown) | Si | enzyme activity | inhibitor | absorbance |  | IC50 | 540 µM |
| CC(C)(C)C#Cc1cc(-c2ccnc(N)c2)cc2c(N)n[nH]c12 | Inhibitor of nuclear factor kappa-B kinase subunit beta (IKBKB, Homo sapiens, UniProt O14920) | enzyme activity | inhibitor | FRET |  | IC50 | 4.59 µM |
| CC[C@H](C)[C@H](NC(=O)[C@H](CCCCN)NC(=O)[C@H](CCCCN)NC(=O)[C@H](C)NC(=O)[C@H](C)NC(=O)[C@@H](NC(=O)[C@H](CCCNC(=N)N)NC(=O)[C@H](CCSC)NC(=O)[C@H](CCC(N)=O)NC(=O)[C@H](CCC(=O)O)NC(=O)[C@H](CCCCN)NC(=O)[C@@H](N)CO)[C@@H](C)CC)C(=O)NCC(=O)N[C@@H](CC(C)C)C(=O)N[C@@H](CC(C)C)C(=O)N[C@@H](CCC(=O)O)C(=O)O | APLNR | calcium signal | antagonist | fluorescence |  | IC50 | 20.3 µM |
| COc1cc2c(cc1OC)CN(CCc1ccc(NC(=O)c3cccc4c(=O)c5cccc(OC)c5[nH]c34)cc1)CC2 | ADRA2C | cell-free assay |  |  |  | Ki | 0.15 µM |
| CC(C)C[C@H](NC(=O)[C@H](CCCNC(=N)N)NC(=O)[C@H](CCCNC(=N)N)NC(=O)[C@H](CS)NC(=O)[C@H](CCCNC(=N)N)NC(=O)[C@H](CCC(=O)O)NC(=O)[C@H](CCCNC(=N)N)NC(=O)[C@@H](N)CO)C(=O)N[C@@H](Cc1c[nH]cn1)C(=O)N[C@@H](CO)C(=O)N[C@@H](CC(C)C)C(=O)N1CCC[C@H]1C(=O)N[C@@H](CC(C)C)C(=O)N[C@@H](Cc1ccccc1)C(=O)N1CCC[C@H]1C(=O)O | APLNR | calcium signal | agonist | fluorescence |  | EC50 | 0.0042 µM |
| CCCCC1CNC2CCc3ccc(OC)cc3C12 (racemic) | ADRA2C | ligand displacement |  | radioligand |  | Ki | 0.622 µM |
| CC(c1ccccc1)(c1ccc(O)cc1)c1ccc(O)cc1 | ESR1 | reporter gene | antagonist | luciferase |  | IC50 | 20.7 µM |
| CC[C@H](C)[C@H](NC(=O)[C@@H](N)CCC(=O)O)C(=O)N[C@@H](C)C(=O)N1CCC[C@H]1C(=O)N[C@H](C(=O)N[C@@H](CC(C)C)C(=O)N[C@@H](Cc1c[nH]cn1)C(=O)N[C@@H](CO)C(=O)N[C@H](C(=O)O)[C@@H](C)OP(=O)(O)O)C(C)C | PLK4 | binding |  | MST | pH 8 | Kd | 0.0229 µM |
| CC[C@H](C)[C@H](NC(=O)[C@H](CO)NC(=O)[C@H](Cc1c[nH]cn1)NC(=O)[C@H](Cc1ccccc1)NC(=O)[C@H](CCCCN)NC(=O)[C@H](CCCCN)NC(=O)[C@H](CS)NC(=O)[C@H](CC(C)C)NC(=O)[C@H](CCC(=O)O)NC(=O)[C@@H]1CCCN1C(=O)[C@@H](N)CO)C(=O)N1CCC[C@H]1C(=O)N[C@@H](CC(C)C)C(=O)N[C@@H](Cc1ccccc1)C(=O)N1CCC[C@H]1C(=O)O | APLNR | calcium signal | agonist | fluorescence |  | EC50 | 0.127 µM |
| CCCCCc1cc(O)c(C/C=C(\C)CCC=C(C)C)c(O)c1 | Si | enzyme activity | inhibitor | absorbance |  | IC50 | 620 µM |
| Clc1ccc(C(c2ccccc2Cl)C(Cl)(Cl)Cl)cc1 (stereo not shown) | Glucocorticoid receptor (NR3C1, Homo sapiens, UniProt P04150) | ligand displacement |  |  |  | IC50 | 2.72 µM |
| C[C@H](CCCOS(=O)(=O)O)[C@H]1CC[C@H]2[C@@H]3CC[C@H]4C[C@@H](O)CC[C@]4(C)[C@H]3CC[C@]12C | cGMP-inhibited 3',5'-cyclic phosphodiesterase 3A (PDE3A, Homo sapiens, UniProt Q14432) | enzyme activity | inhibitor |  |  | IC50 | 7.05 µM |
| CC(C)C[C@@H]1NC(=O)[C@H](CCCNC(=N)N)NC(=O)[C@@H]2CCCN2C(=O)[C@H](CCCNC(=N)N)NC(=O)[C@@H](NC(=O)[C@H](Cc2c[nH]cn2)NC(=O)[C@H](CCCCN)NC(=O)[C@@H]2CSSC[C@H](N)C(=O)N[C@@H](CCCNC(=N)N)C(=O)N3CCC[C@H]3C(=O)N[C@@H](CCCNC(=N)N)C(=O)N[C@@H](CC(C)C)C(=O)N2)CSSC[C@@H](C(=O)O)NC1=O | APLNR | β-arrestin recruitment | antagonist |  |  | IC50 | 10.1 µM |
| CC(C)(c1ccc(O)cc1)c1ccc(C(C)(C)c2ccc(O)cc2)cc1 | ESR1 | reporter gene | antagonist | luciferase |  | IC50 | 2.9 µM |
| CC(C)C[C@H](NC(=O)[C@H](CC(C)C)NC(=O)[C@@H]1CCCN1C(=O)[C@H](C)NC(=O)[C@@H](NC(=O)[C@H](C)N)C(C)C)C(=O)N[C@@H](Cc1c[nH]cn1)C(=O)N[C@@H](CO)C(=O)N[C@H](C(=O)O)[C@@H](C)OP(=O)(O)O | PLK4 | binding |  | MST | pH 8 | Kd | 0.0398 µM |
